# Laboratory results from ChEMBL document CHEMBL1145983, “Novel indolyl aryl sulfones active against HIV-1 carrying NNRTI resistance mutations: synthesis and SAR studies” (J Med Chem, 2003).
# pEC50, pIC50: −log10 of the molar value.
# Columns and labels:
# MT4 [1] = assay: Cytotoxicity, reducing the vaiability of mock-infected cells; format: functional; details: Homo sapiens
# [2] = tested on: Human immunodeficiency virus 1; assay: Selectivity ratio of CC50/EC50; format: functional
# Outline: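 Ratio of CC50 (MTT viability of mock-infected MT-4 cells) to EC50 (MTT-based 50% protection of HIV-1-infected MT-4 cells from cytopathicity), both determined in parallel.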
# [3] = tested on: Human immunodeficiency virus 1; assay: Anti-HIV activity protecting MT-4 cells from HIV-1 induced cytopathogenicity; format: functional, organism-based; details: Human immunodeficiency virus 1, MT4
# MT-4 (Homo sapiens) [4] = assay: Anti-HIV activity to protect MT-4 cells from cytopathogenicity induced by HIV-1 K103N-Y181C (MTT method)
# C8166 [5] = assay: Anti-HIV activity to reduce the amount of p24 in C8166 cells infected with efavirenz resistance strain K103R, V179D, and P225H.; format: functional, cell-based, Homo sapiens
# Outline: (§1)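 Efavirenz-resistant K103R-V179D-P225H virus came from IIIB passaged in C8166 cells with efavirenz (up to 2 µM); stock 3.0 × 10^5 CCID50/mL. Acutely infected C8166 cells (1 × 10^4/well) were incubated at 37 °C with or without compound dilutions. p24 was measured by immunoenzymatic kit. Value is the concentration giving 90% p24 reduction; mean of three experiments.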
# C8166 [6] = assay: Anti-HIV activity to reduce the amount of p24 in WT IIIB infected C8166 cells; format: functional, cell-based; details: Homo sapiens
# Outline: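 HIV-1 IIIB came from supernatants of persistently infected H9/IIIB cells; stock 4.5 × 10^6 CCID50/mL. Acutely infected C8166 cells (1 × 10^4/well) were incubated at 37 °C with or without compound dilutions. p24 was measured by immunoenzymatic kit. Value is the concentration reducing p24 by 90%; mean of three experiments.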
# MT4 [7] = assay: Anti-HIV activity to protect MT-4 cells from HIV-1 induced cytopathogenicity by MTT method Y181C; format: functional, cell-based; details: Homo sapiens
# Outline: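 Acutely infected MT-4 cells (1 × 10^4/well) exposed to serial compound dilutions, then HIV-1 (wt IIIB from H9/IIIB supernatant, or Y181C mutant NIH N119) at inoculum giving full cytopathicity by day 4; 37 °C incubation; viability read by MTT. EC50 = µM giving 50% protection from virus-induced cytopathicity; mean ± SE of three experiments.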
# MT-4 (Homo sapiens) [8] = assay: Anti-HIV activity to protect MT-4 cells from cytopathogenicity induced by HIV-1 K103N-Y181C (MTT method); remark: listed apart in the source
# [9] = molecular target: Human immunodeficiency virus type 1 reverse transcriptase (Human immunodeficiency virus 1, UniProt Q72547); assay: Activity to inhibit HIV-1 Reverse transcriptase activity in WT IIIB
# Outline: (§2)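 Purified recombinant RT (wt or K103N mutant) assayed for RNA-dependent DNA polymerase activity. Buffer: 50 mM Tris-HCl pH 7.8, 80 mM KCl, 6 mM MgCl2, 1 mM DTT, 0.1 mg/mL BSA. Template:primer was poly(rC)-oligo(dG)12-18 at 0.5 OD260 unit/mL, with [3H]dGTP. Incubated 30 min at 37 °C; acid-insoluble radioactivity counted on glass-fibre filters. IC50 reported as mean of two experiments.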
# [10] = molecular target: Human immunodeficiency virus type 1 reverse transcriptase (Human immunodeficiency virus 1, UniProt Q72547, K103N); assay: Activity to inhibit HIV-1 Reverse transcriptase activity in K103N; outline: as §2
# C8166 [11] = assay: Anti-HIV activity to reduce the amount of p24 in C8166 cells infected with efavirenz resistance strain; format: functional, cell-based; details: Homo sapiens; outline: as §1
SMILES,CC50 (MT4 [1]) [µM],Selectivity index [2],pEC50 [3],pEC50 (MT-4 (Homo sapiens) [4]),EC90 (C8166 [5]) [nM],EC90 (C8166 [6]) [nM],pEC50 (MT4 [7]),pEC50 (MT-4 (Homo sapiens) [8]),pIC50 [9],pIC50 [10],EC90 (C8166 [11]) [nM]
Cc1ccccc1S(=O)(=O)c1c(C(N)=O)[nH]c2ccc(Cl)cc12,> 200,>200000,9.00,5.00,2600,5,–,–,–,–,–
Cc1cccc(S(=O)(=O)c2c(C(N)=O)[nH]c3ccc(Cl)cc23)c1,> 200,>200000,9.00,5.15,260,5,8.22,–,–,–,–
Cc1ccc(S(=O)(=O)c2c(C(N)=O)[nH]c3ccc(Cl)cc23)cc1,> 200,>66667,8.52,–,–,10,7.70,< 4.00,7.14,< 5.30,–
NC(=O)c1[nH]c2ccc(Cl)cc2c1S(=O)(=O)c1ccccc1 [L-737126],45,45000,9.00,–,–,7,–,–,7.60,< 5.30,900
